≈ marks a conversion by molar mass, not a printed value. Entries after “also recorded” stand apart in the source; their conditions may differ. Where two headings read alike, the source gives them in different places.
Columns and labels:
[1] = Aqueous solubility at pH 2.0, in-house HPLC assay; format: physicochemical
[2] = tested on: chloroquine-resistant Dd2 strain; assay: Antiplasmodial activity against chloroquine-resistant Dd2 strain; format: cell-based, Plasmodium falciparum; settings: for antimalarial activity / potency (in words): qualitative statement
[3] = Aqueous solubility, Biomek FX with pION μSOL evolution software; format: physicochemical; settings: for solubility: pH 6.5
[4] = tested on: HepG2 human hepatoma cells; assay: Cytotoxicity, HepG2 cells, MTS cell proliferation assay; format: cell-based; settings: for EC50: read-out: HepG2 EC50; for Selectivity: SI = EC50(HepG2)/EC50(Dd2)
Summary of the method: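 HepG2 human hepatoma cells were seeded at 2,500 cells/well and pre-incubated for 24 h. Serial dilutions of test compound (0–40 μM range) were then added, followed by a further 48 h incubation.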

Work on `OC1CC2(CCN(CCC3CCCCC3)CC2)Oc2c1ccc1ccccc21` (stereo not shown) [Compound 3e, 1’-(2-Cyclohexylethyl)-3,4-dihydrospiro[benzo[h]chromene-2,4’-piperidin]-4-ol] yielded a solubility ([1]; aqueous solution, pH 2) of 40 to 80 µM (≈ 15.2 to 30.4 µg/mL), an EC50 ([2]; Plasmodium falciparum, DD2, read-out: Dd2 EC50, chloroquine-resistant Dd2 strain) of 0.32 µM and a solubility ([3]; aqueous solution) of 20 to 40 µM (≈ 7.59 to 15.2 µg/mL).
For `O=C(Cc1ccc(F)c(F)c1)N1CCC2(CC1)CC(O)c1ccc3ccccc3c1O2` (stereo not shown) [Compound 3l, 2-(3,4-Difluorophenyl)-1-(4-hydroxy-3,4-dihydrospiro[benzo[h]chromene-2,4’-piperidin]-1’yl)ethanone], the “antimalarial activity / potency (in words)” value [2] was “lacked antimalarial activity; also recorded: completely lost”.
For `O=C(Cc1ccc(F)c(F)c1)N1CCC2(CCc3ccc4ccccc4c3O2)CC1` [Compound 5j, 2-(3,4-Difluorophenyl)-1-(3,4-dihydrospiro[benzo[h]chromene-2,4’-piperidin]-1’ yl)ethanone], the “antimalarial activity / potency (in words)” value [2] was “completely lost”.
Work on `O=C1CC2(CCN(Cc3ccccc3)CC2)Oc2c1ccc1ccccc21` [Compound 2c, 1’-Benzylspiro[benzo[h]chromene-2,4’-piperidin]-4(3H)-one] yielded a solubility ([1]; aqueous medium at pH 2.0, pH 2) of at least 80 µM and a solubility ([3]; aqueous medium) of 40 to 80 µM (≈ 14.3 to 28.6 µg/mL).
Molecule `c1ccc2c3c(ccc2c1)CCC1(CCNCC1)O3` [Compound 5a, 3,4-Dihydrospiro[benzo[h]chromene-2,4’-piperidine]] has a solubility ([1]; aqueous solution, pH 2) of 40 to 80 µM (≈ 10.1 to 20.3 µg/mL) and a solubility ([3]; aqueous solution) of 20 to 40 µM (≈ 5.07 to 10.1 µg/mL).
In the case of `O=C(CN1CCC2(CC1)CC(=O)c1ccc3ccccc3c1O2)c1ccc(F)c(F)c1` [Compound 2g, 1’-(2-(3,4-Difluorophenyl)-2-oxoethyl)spiro[benzo[h]chromene-2,4’-piperidin]-4(3H)-one], the solubility ([1]; aqueous solution, pH 2) is reported as 40 to 80 µM (≈ 16.9 to 33.7 µg/mL) and the solubility ([3]; aqueous solution) is reported as 40 to 80 µM (≈ 16.9 to 33.7 µg/mL).
In the case of `O=C(CN1CCC2(CC1)CC(O)c1ccc3ccccc3c1O2)c1ccc(F)c(F)c1` (stereo not shown) [Compound 3g, 1-(3,4-Difluorophenyl)-2-(4-hydroxy-3,4-dihydrospiro[benzo[h]chromene-2,4’-piperidin]-1’yl)ethanone], the solubility ([1]; aqueous solution, pH 2) is reported as 20 to 40 µM (≈ 8.47 to 16.9 µg/mL) and the solubility ([3]; aqueous solution) is reported as 20 to 40 µM (≈ 8.47 to 16.9 µg/mL).
Molecule `OC(CN1CCC2(CCc3ccc4ccccc4c3O2)CC1)c1ccc(F)c(F)c1` (stereo not shown) [Compound 5i, 1-(3,4-Difluorophenyl)-2-(3,4-dihydrospiro[benzo[h]chromene-2,4’-piperidin]-1’-yl)ethanol] has a solubility ([1]; aqueous solution, pH 2) of 40 to 80 µM (≈ 16.4 to 32.8 µg/mL).
With “1-(3,4-Difluorophenyl)-2-(1,4-dihydro-2H-spiro[phenanthrene-3,4’-piperidin]-1’-yl)ethan-1-one [Compound 5g]” the EC50 ([4]; HepG2 cells, 48 h incubation, MTS, n = 3) was over 20 µM, the EC50 ([2]; read-out: Dd2 EC50, chloroquine-resistant Dd2 strain) was over 2.5 µM and the “Solubility pH 6.5” value ([3]; pH 6.5, Table 6) was “^*** (For 20 μM < solubility ≤ 40 μM)”.
`CCN1CCC[C@@]2(CC(O)c3ccc4ccccc4c3O2)C1` (stereo partly drawn) [Compound 11a, (2R)-1’-Ethyl-3,4-dihydrospiro[benzo[h]chromene-2,3’-piperidin]-4-ol] gave an EC50 ([4]; Homo sapiens, HepG2, 48 h) of over 20 µM and a Selectivity [4] of over 28.8.
For `O=C1CC2(CCN(CCc3ccc(F)c(F)c3)CC2)Oc2c1ccc1ccccc21` [Compound 2h, 1’-(3,4-Difluorophenethyl)spiro[benzo[h]chromene-2,4’-piperidin]-4(3H)-one], the solubility ([3]; aqueous solution) was 10 to 20 µM (≈ 4.07 to 8.15 µg/mL).
`O=C1CC2(CCN(CCc3ccccc3)CC2)Oc2c1ccc1ccccc21` [Compound 2d, 1’-Phenethylspiro[benzo[h]chromene-2,4’-piperidin]-4(3H)-one] showed a solubility ([1]; aqueous medium at pH 2.0, pH 2) of at least 80 µM and a solubility ([3]; aqueous medium) of 40 to 80 µM (≈ 14.9 to 29.7 µg/mL).
In the case of `c1ccc2c3c(ccc2c1)CCC1(CCN(CCC2CCCCC2)CC1)O3` [Compound 5e, 1’-(2-Cyclohexylethyl)-3,4-dihydrospiro[benzo[h]chromene-2,4’-piperidine]], the solubility ([1]; aqueous solution, pH 2) is reported as 40 to 80 µM (≈ 14.5 to 29.1 µg/mL).
`O=C1CC2(CCN(CCCc3ccccc3)CC2)Oc2c1ccc1ccccc21` [Compound 2f, 1’-(3-Phenylpropyl)spiro[benzo[h]chromene-2,4’-piperidin]-4(3H)-one] showed a solubility ([1]; aqueous medium at pH 2.0, pH 2) of 40 to 80 µM (≈ 15.4 to 30.8 µg/mL) and a solubility ([3]; aqueous medium) of 20 to 40 µM (≈ 7.71 to 15.4 µg/mL).
For `CCN1CCC2(CC1)CC(O)c1ccc3ccccc3c1O2` (stereo not shown) [Compound 3b, 1’-Ethyl-3,4-dihydrospiro[benzo[h]chromene-2,4’-piperidin]-4-ol], the solubility ([1]; aqueous solution, pH 2) was 20 to 40 µM (≈ 5.95 to 11.9 µg/mL) and the solubility ([3]; aqueous solution) was 20 to 40 µM (≈ 5.95 to 11.9 µg/mL).
With `O=C1CC2(CCN(CCC3CCCCC3)CC2)Oc2c1ccc1ccccc21` [Compound 2e, 1’-(2-Cyclohexylethyl)spiro[benzo[h]chromene-2,4’-piperidin]-4(3H)-one] the solubility ([1]; aqueous solution, pH 2) was 20 to 40 µM (≈ 7.55 to 15.1 µg/mL), the Selectivity [4] was over 30 and the solubility ([3]; aqueous solution) was 10 to 20 µM (≈ 3.78 to 7.55 µg/mL).
`O[C@H](CN1CCC2(CC1)C[C@@H](O)c1ccc3ccccc3c1O2)c1ccc(F)c(F)c1` [Compound 3mb] showed a Selectivity [4] of under 7.
With `O[C@@H](CN1CCC2(CC1)C[C@H](O)c1ccc3ccccc3c1O2)c1ccc(F)c(F)c1` [Compound 3mc, (S)-1’-((R)-2-(3,4-Difluorophenyl)-2-hydroxyethyl)-3,4-dihydrospiro[benzo[h]chromene-2,4’-piperidin]-4-ol] the EC50 ([4]; Homo sapiens, HepG2, 48 h) was over 20 µM and the Selectivity [4] was over 15.
In the case of `O=C1CC2(CCN(C(=O)Cc3ccc(F)c(F)c3)CC2)Oc2c1ccc1ccccc21` [Compound 2l, 1’-(2-(3,4-Difluorophenyl)acetyl)spiro[benzo[h]chromene-2,4’-piperidin]-4(3H)-one], the “antimalarial activity / potency (in words)” value [2] is reported as “completely lost”.
`OC1CC2(CCN(CCCc3ccccc3)CC2)Oc2c1ccc1ccccc21` (stereo not shown) [Compound 3f, 1’-(3-Phenylpropyl)-3,4-dihydrospiro[benzo[h]chromene-2,4’-piperidin]-4-ol] showed a solubility ([1]; aqueous medium at pH 2.0, pH 2) of at least 80 µM and a solubility ([3]; aqueous medium) of at least 80 µM.
`O=C1C[C@@]2(CCCN(CCc3ccc(F)c(F)c3)C2)Oc2c1ccc1ccccc21` [Compound 10c, (R)-1’-(3,4-Difluorophenethyl)spiro[benzo[h]chromene-2,3’-piperidin]-4(3H)-one] gave a Selectivity [4] of over 30.
`OC1CC2(CCN(CCc3ccccc3)CC2)Oc2c1ccc1ccccc21` (stereo not shown) [Compound 3d, 1’-Phenethyl-3,4-dihydrospiro[benzo[h]chromene-2,4’-piperidin]-4-ol] showed a solubility ([1]; aqueous medium at pH 2.0, pH 2) of 40 to 80 µM (≈ 14.9 to 29.9 µg/mL) and a solubility ([3]; aqueous medium) of 40 to 80 µM (≈ 14.9 to 29.9 µg/mL).
With `c1ccc(CN2CCC3(CCc4ccc5ccccc5c4O3)CC2)cc1` [Compound 5c, 1’-Benzyl-3,4-dihydrospiro[benzo[h]chromene-2,4’-piperidine]] the solubility ([1]; aqueous medium at pH 2.0, pH 2) was 20 to 40 µM (≈ 6.87 to 13.7 µg/mL).
For `OC(CN1CCC2(CC1)CC(O)c1ccc3ccccc3c1O2)c1ccc(F)c(F)c1` (stereo not shown) [Compound 1], the EC50 ([4]; Homo sapiens, HepG2, 48 h) was over 20 µM and the Selectivity [4] was over 53.3.
Molecule `OC1CC2(CCN(Cc3ccccc3)CC2)Oc2c1ccc1ccccc21` (stereo not shown) [Compound 3c, 1’-Benzyl-3,4-dihydrospiro[benzo[h]chromene-2,4’-piperidin]-4-ol] has a solubility ([1]; aqueous medium at pH 2.0, pH 2) of 40 to 80 µM (≈ 14.4 to 28.8 µg/mL) and a solubility ([3]; aqueous medium) of 40 to 80 µM (≈ 14.4 to 28.8 µg/mL).
`O[C@H](CN1CCC2(CC1)C[C@H](O)c1ccc3ccccc3c1O2)c1ccc(F)c(F)c1` [Compound 3md, (S)-1’-((S)-2-(3,4-Difluorophenyl)-2-hydroxyethyl)-3,4-dihydrospiro[benzo[h]chromene-2,4’-piperidin]-4-ol] gave an EC50 ([4]; Homo sapiens, HepG2, 48 h) of over 20 µM and a Selectivity [4] of over 11.
`Fc1ccc(CCN2CCC3(CCc4ccc5ccccc5c4O3)CC2)cc1F` [Compound 5h, 1’-(3,4-Difluorophenethyl)-3,4-dihydrospiro[benzo[h]chromene-2,4’-piperidine]] showed a solubility ([1]; aqueous solution, pH 2) of 20 to 40 µM (≈ 7.87 to 15.7 µg/mL).
`OC1CC2(CCNCC2)Oc2c1ccc1ccccc21` (stereo not shown) [Compound 3a, 3,4-Dihydrospiro[benzo[h]chromene-2,4’-piperidin]-4-ol] gave a solubility ([1]; aqueous solution, pH 2) of 40 to 80 µM (≈ 10.8 to 21.5 µg/mL) and a Selectivity [4] of over 54.5.
